According to ChEMBL document CHEMBL4002631, “Synthesis, antimycobacterial and cytotoxic activity of α,β-unsaturated amides and 2,4-disubstituted oxazoline derivatives” (Bioorg Med Chem Lett, 2017):
In brackets after ≈: the same amount, converted by molar mass.

Test system: Mycobacterium tuberculosis
Test: Antimycobacterial activity against isoniazid/rifampicin/ethambutol-sensitive Mycobacterium tuberculosis H37Rv after 4 days by Alamar blue assay
Format: functional
Details: 96 h
In short: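 Microplate Alamar blue assay against M. tuberculosis H37Rv (sensitive to isoniazid, rifampicin and ethambutol) and a clinical isolate resistant to all three drugs. Compounds were tested at 256, 128, 64, 32, 16, 8, 4, 2 and 1 µg/mL. Isoniazid, rifampicin, ethambutol and ofloxacin controls were run under the same conditions. MIC is given in µg/mL and converted to µM.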

SMILES | MIC
CO[C@H]1/C=C/O[C@@]2(C)Oc3c(C)c(O)c4c(O)c(c(/C=N/N5CCN(C)CC5)c(O)c4c3C2=O)NC(=O)/C(C)=C\C=C\[C@H](C)[C@H](O)[C@@H](C)[C@@H](O)[C@@H](C)[C@H](OC(C)=O)[C@@H]1C [RIFAMPIN] | 4.8 µM (≈ 3.95 µg/mL)
COc1ccc(/C=C/C(=O)N[C@H](CO)Cc2ccccc2)cc1 | 25.6 µM (≈ 7.97 µg/mL)
C(=C\c1ccccc1)/C1=N[C@@H](Cc2ccccc2)CO1 | 60.8 µM (≈ 16 µg/mL)
CC1COc2c(N3CCN(C)CC3)c(F)cc3c(=O)c(C(=O)O)cn1c23 (centres undefined) [OFLOXACIN] | < 2.7 µM
C(=C\c1ccc(OCc2ccccc2)cc1)/C1=N[C@@H](Cc2ccccc2)CO1 | 10.8 µM (≈ 3.99 µg/mL)
CC[C@@H](CO)NCCN[C@@H](CC)CO [ETHAMBUTOL] | 39.1 µM (≈ 7.99 µg/mL)
Clc1ccc(/C=C/C2=N[C@@H](Cc3ccccc3)CO2)cc1 | 26.9 µM (≈ 8.01 µg/mL)
O=C(/C=C/c1cccs1)N[C@H](CO)Cc1ccccc1 | 55.6 µM (≈ 16 µg/mL)
O=C(/C=C/c1ccc(F)cc1)N[C@H](CO)Cc1ccccc1 | 26.7 µM (≈ 7.99 µg/mL)
NNC(=O)c1ccncc1 [ISONIAZID] | < 7.2 µM
O=C(/C=C/c1ccc(OCc2ccccc2)cc1)N[C@H](CO)Cc1ccccc1 | 41.2 µM (≈ 16 µg/mL)
O=C(/C=C/c1ccccc1)N[C@H](CO)Cc1ccccc1 | 56.8 µM (≈ 16 µg/mL)
C(=C\c1cccs1)/C1=N[C@@H](Cc2ccccc2)CO1 | 29.7 µM (≈ 8 µg/mL)
COc1ccc(/C=C/C2=N[C@@H](Cc3ccccc3)CO2)cc1 | 13.6 µM (≈ 3.99 µg/mL)
Fc1ccc(/C=C/C2=N[C@@H](Cc3ccccc3)CO2)cc1 | 14.2 µM (≈ 3.99 µg/mL)
O=C(/C=C/c1ccc(Cl)cc1)N[C@H](CO)Cc1ccccc1 | 25.3 µM (≈ 7.99 µg/mL)

Test system: Liver
Test: Toxicity in Sprague-Dawley rat liver assessed as presence of periportal inflammatory infiltrate at 5 to 30 ug/ml after 24 hrs by hematoxylin and eosin staining-based bright field microscopic method
Format: tissue-based
Details: not given
In short: (§1)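 Ex-vivo 3D assay using precision-cut rat liver slices. Slices were cultured for 24 h at 5, 15 and 30 µg/mL, with compound dissolved in DMSO. Controls were medium alone and 0.5% DMSO (negative), with isoniazid as the reference. Read-out was histopathology of H&E-stained sections under bright-field light microscopy (40x), scoring hepatic cords, portal triads, central veins, inflammatory infiltrate and necrosis.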

SMILES | Activity
NNC(=O)c1ccncc1 [ISONIAZID] | Toxic

Test system: Liver
Test: Toxicity in Sprague-Dawley rat liver assessed as histological damage at 5 to 30 ug/ml after 24 hrs by hematoxylin and eosin staining-based bright field microscopic method
Format: tissue-based
Details: not given
In short: as §1

SMILES | Activity
COc1ccc(/C=C/C2=N[C@@H](Cc3ccccc3)CO2)cc1 | Non-Toxic

Test system: Liver
Test: Toxicity in Sprague-Dawley rat liver assessed as centrilobular necrosis at 5 to 30 ug/ml after 24 hrs by hematoxylin and eosin staining-based bright field microscopic method
Format: tissue-based
Details: not given
In short: as §1

SMILES | Activity
NNC(=O)c1ccncc1 [ISONIAZID] | Toxic
